≈ marks a conversion by molar mass, not a printed value. Calls of active or inactive are those of the source. The calls are words filed in the database; no cut-off is given here.

The source of these data is ChEMBL document CHEMBL4359831, “Chemoproteomics of an Indole-Based Quinone Epoxide Identifies Druggable Vulnerabilities in Vancomycin-Resistant Staphylococcus aureus” (J Med Chem, 2019).

A short description of series [1]: L-cysteine reactivity in pH 7.4 phosphate buffer assessed as compound remaining at 100 uM incubated for 1 hr by HPLC analysis.
Series [2] deals with Staphylococcus aureus. As to the kind of experiment: Bactericidal activity against Staphylococcus aureus ATCC 29213 at 1 to 10 times MIC preincubated up to 24 hrs under shaking condition followed by bacterial plating on Tryptic Soy agar and measured after 18 to 20 hrs by time kill assay. Format: functional, organism-based.
In series [3] the test system is Staphylococcus aureus. As to the kind of experiment: Antibacterial activity against vancomycin-resistant Staphylococcus aureus AIS100050 after 16 to 18 hrs by CLSI M07-A10 protocol based dilution method. Format: functional.
The subject of series [4] is Staphylococcus aureus. Kind of series: Antibacterial activity against vancomycin-resistant Staphylococcus aureus HIP11714 after 16 to 18 hrs by CLSI M07-A10 protocol based dilution method. Format: functional.
In the next series the test system is Escherichia coli. Kind of series: Antibacterial activity against Escherichia coli ATCC 25922 after 16 to 18 hrs by CLSI M07-A10 protocol based dilution method. Format: functional.
In a further series the test system is Enterococcus faecalis. As to the kind of experiment: Antibacterial activity against Enterococcus faecalis B3119 after 16 to 18 hrs by CLSI M07-A10 protocol based dilution method. Format: functional.
A further series has as its system Pseudomonas aeruginosa. Kind of series: Antibacterial activity against Pseudomonas aeruginosa ATCC 27853 after 16 to 18 hrs by CLSI M07-A10 protocol based dilution method. Format: functional.
The nature of series [5]: L-cysteine reactivity in pH 7.4 phosphate buffer at 100 uM preincubated for 1 hr followed by mono-bromobimane addition and measured after 30 mins by fluorescence based competition assay.
Series [6] has as its target T1, Arsenate reductase (Staphylococcus aureus) (UniProt P0A006).
T1 sequence (whole entry): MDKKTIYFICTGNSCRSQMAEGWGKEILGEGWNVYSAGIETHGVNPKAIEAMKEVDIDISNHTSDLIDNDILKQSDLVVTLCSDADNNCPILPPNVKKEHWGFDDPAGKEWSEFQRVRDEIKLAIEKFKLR
As to the kind of experiment: Binding affinity to Staphylococcus aureus ATCC 29213 Arsenate reductase at 10 uM in presence of 9-(Pent-4-yn-1-yl)-1a,10a-dihydro-2H-oxireno[2',3':4,5]-benzo[1,2-a]carbazole-2,10(9H)-dione after 1 hr by biotin-azide fluorescence dependent LC-MS/MS-based ABPP assay. The method, boiled down:
(§1)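 Competitive LC–MS/MS ABPP on S. aureus soluble proteome. Pretreatment 1 h with DMSO, compound (10 μM), comparator (10 μM) or iodoacetamide (10 mM). Chase with alkyne probe (10 μM, 1 h), then Cu-catalysed click with biotin-azide and LC–MS/MS. Targets were proteins at ratio ≤0.1 versus DMSO in the compound and IAM groups and ~1 in the comparator group.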

For series [7], the target named is T2, Alkaline phosphatase synthesis transcriptional regulatory protein (Staphylococcus aureus) (UniProt W8TVM3).
T2 sequence (whole entry): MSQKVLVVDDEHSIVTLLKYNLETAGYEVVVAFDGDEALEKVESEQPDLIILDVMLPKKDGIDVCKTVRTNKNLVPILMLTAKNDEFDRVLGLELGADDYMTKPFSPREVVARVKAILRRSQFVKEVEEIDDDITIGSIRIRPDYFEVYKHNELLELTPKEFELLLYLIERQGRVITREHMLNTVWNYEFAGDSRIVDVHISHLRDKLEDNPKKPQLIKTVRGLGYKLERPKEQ
Kind of series: Binding affinity to Staphylococcus aureus ATCC 29213 Transcriptional regulator PhoP at 10 uM in presence of 9-(Pent-4-yn-1-yl)-1a,10a-dihydro-2H-oxireno[2',3':4,5]-benzo[1,2-a]carbazole-2,10(9H)-dione after 1 hr by biotin-azide fluorescence dependent LC-MS/MS-based ABPP assay. The procedure, abridged: as §1

In series [8] the target is T3, 2-dehydropantoate 2-reductase (Staphylococcus aureus) (UniProt A0A0J9X283).
T3 sequence (whole entry): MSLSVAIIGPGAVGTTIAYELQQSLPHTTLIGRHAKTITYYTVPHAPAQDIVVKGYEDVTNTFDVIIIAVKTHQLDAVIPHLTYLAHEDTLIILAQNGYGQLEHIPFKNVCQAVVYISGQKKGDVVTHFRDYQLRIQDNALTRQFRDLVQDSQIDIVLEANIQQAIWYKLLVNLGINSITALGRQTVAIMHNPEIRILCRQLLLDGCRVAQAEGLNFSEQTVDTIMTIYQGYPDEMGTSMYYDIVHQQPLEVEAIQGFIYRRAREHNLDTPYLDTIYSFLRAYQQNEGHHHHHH
As to the kind of experiment: Binding affinity to Staphylococcus aureus ATCC 29213 2-dehydropantoate 2-reductase at 10 uM in presence of 9-(Pent-4-yn-1-yl)-1a,10a-dihydro-2H-oxireno[2',3':4,5]-benzo[1,2-a]carbazole-2,10(9H)-dione after 1 hr by biotin-azide fluorescence dependent LC-MS/MS-based ABPP assay. The method, boiled down:
as §1

Series [9] relates to Staphylococcus aureus. As to the kind of experiment: Binding affinity to Staphylococcus aureus ATCC 29213 Methionine aminopeptidase at 10 uM in presence of 9-(Pent-4-yn-1-yl)-1a,10a-dihydro-2H-oxireno[2',3':4,5]-benzo[1,2-a]carbazole-2,10(9H)-dione after 1 hr by biotin-azide fluorescence dependent LC-MS/MS-based ABPP assay. The method, boiled down: as §1
In series [10] the test system is Staphylococcus aureus. Kind of series: Binding affinity to Staphylococcus aureus ATCC 29213 Heme peroxidase at 10 uM in presence of 9-(Pent-4-yn-1-yl)-1a,10a-dihydro-2H-oxireno[2',3':4,5]-benzo[1,2-a]carbazole-2,10(9H)-dione after 1 hr by biotin-azide fluorescence dependent LC-MS/MS-based ABPP assay. The method, boiled down:
as §1

Series [11] relates to Staphylococcus aureus. Kind of series: Binding affinity to Staphylococcus aureus ATCC 29213 Thioredoxin at 10 uM in presence of 9-(Pent-4-yn-1-yl)-1a,10a-dihydro-2H-oxireno[2',3':4,5]-benzo[1,2-a]carbazole-2,10(9H)-dione after 1 hr by biotin-azide fluorescence dependent LC-MS/MS-based ABPP assay. The procedure, abridged:
as §1

The subject of series [12] is Staphylococcus aureus. Kind of series: Binding affinity to Staphylococcus aureus ATCC 29213 Transcriptional regulator at 10 uM in presence of 9-(Pent-4-yn-1-yl)-1a,10a-dihydro-2H-oxireno[2',3':4,5]-benzo[1,2-a]carbazole-2,10(9H)-dione after 1 hr by biotin-azide fluorescence dependent LC-MS/MS-based ABPP assay. The method, boiled down:
as §1

Series [13] relates to Staphylococcus aureus. As to the kind of experiment: Binding affinity to Staphylococcus aureus ATCC 29213 DNA polymerase III subunit beta at 10 uM in presence of 9-(Pent-4-yn-1-yl)-1a,10a-dihydro-2H-oxireno[2',3':4,5]-benzo[1,2-a]carbazole-2,10(9H)-dione after 1 hr by biotin-azide fluorescence dependent LC-MS/MS-based ABPP assay. The method, boiled down: as §1
Series [14] deals with Staphylococcus aureus. Kind of series: Binding affinity to Staphylococcus aureus ATCC 29213 Hydroxyethylthiazole kinase at 10 uM in presence of 9-(Pent-4-yn-1-yl)-1a,10a-dihydro-2H-oxireno[2',3':4,5]-benzo[1,2-a]carbazole-2,10(9H)-dione after 1 hr by biotin-azide fluorescence dependent LC-MS/MS-based ABPP assay. The method, boiled down:
as §1

Series [15] can be described thus: Cytotoxicity against African green monkey Vero cells after 72 hrs by MTT assay. Format: cell-based. The conditions noted are these: chlorocebus sabaeus.
Series [16] in a line: Selectivity index, ratio of CC50 for African green monkey Vero cells to MIC90 for Staphylococcus aureus ATCC 29213. Format: toxicity. To be noted: read-out: Selectivity Index.
Another series relates to Erythrocyte. Kind of series: Toxicity in human erythrocytes assessed as induction of hemolysis at 100 ug/ml incubated under shaking condition for 1 hr by spectrophotometric method. Format: cell-based.

As for `CC(C)n1c2ccccc2c2ccc3c(c21)C(=O)C1OC1C3=O` (stereo not given), the Activity is 34% in [1] and “Non-Toxic” in the series with Erythrocyte. The outcome (in the series with Staphylococcus aureus [2]; in series [5]; in series [6]; in series [7]; in series [8]; with Staphylococcus aureus [9]) was Active. Also, the outcome in the series with Staphylococcus aureus [10], with Staphylococcus aureus [11], in the series with Staphylococcus aureus [12], in the series with Staphylococcus aureus [13] and in the series on Staphylococcus aureus [14] was Active. The MIC in the series on Staphylococcus aureus [3] came to 0.5 µg/mL (≈ 1.64 µM); in the series with Staphylococcus aureus [4] it was 0.5 µg/mL (≈ 1.64 µM); in the series with Escherichia coli it was 64 µg/mL (≈ 210 µM); with Enterococcus faecalis, 64 µg/mL (≈ 210 µM); against Pseudomonas aeruginosa it was 64 µg/mL (≈ 210 µM). The compound further yielded a CC50 at 72 h in [15] of over 25 µg/mL. Also, in [16], the selectivity ratio was over 200.
